In assay [1] the test system is Mus musculus. In words: The Narcotic-antagonistic activity the ability to reverse an ED50 dose of morphine when tested in mice by the tail-flick procedure at the dose of 1 mg/kg (s.c.). The class given is functional. Conditions: sc. In outline: (§1)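 Mouse tail-flick antagonism assay: test agents given subcutaneously as hydrochloride salts of racemic mixtures, each at 30, 10, 3 and 1 mg/kg, against a subcutaneous ED50 dose of morphine. The read-out is percent inhibition, meaning reversal, of the morphine tail-flick response. Testing was performed by an outside laboratory (NIDA).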

Assay [2] concerns Mus musculus. In words: The Narcotic-antagonistic activity the ability to reverse an ED50 dose of morphine when tested in mice by the tail-flick procedure at the dose of 3 mg/kg (s.c.). The class given is functional. The following applies: sc. The method in brief: as §1
In assay [3] the test system is Mus musculus. In words: The Narcotic-antagonistic activity the ability to reverse an ED50 dose of morphine when tested in mice by the tail-flick procedure at the dose of 30 mg/kg (s.c.). It counts as functional. The following applies: sc. The method in brief:
as §1

The test system of a further assay is Monkey. Kind of assay: Compound was tested for signs of opiate abstinence at 5 mg/kg dose in monkeys; No effect. Conditions: Cercopithecidae. Also noted: dose 5 mg/kg. The class given is functional, organism-based.
Assay [4] has as its system Mus musculus. Kind of assay: The Narcotic-antagonistic activity the ability to reverse an ED50 dose of morphine when tested in mice by the tail-flick procedure at the dose of 10 mg/kg (s.c.). The class given is functional. Conditions: sc. In outline: as §1
The species entered for assay [5] is Mus musculus. In words: activity in the mouse hotplate procedure. The class given is functional.
Assay [6] has as its system Mus musculus. In words: The ability to reverse an ED50 dose of morphine when tested in mice by the tail-flick procedure at the dose of 3 mg/kg (s.c.) value expressed as narcotic-antagonistic activity. It counts as functional. In outline:
as §1

Assay [7] deals with Mus musculus. Kind of assay: The ability to reverse an ED50 dose of morphine when tested in mice by the tail-flick procedure at the dose of 1 mg/kg (s.c.) value expressed as narcotic-antagonistic activity. The class given is functional. The method in brief: as §1
Assay [8] concerns Mus musculus. In words: The ability to reverse an ED50 dose of morphine when tested in mice by the tail-flick procedure at the dose of 30 mg/kg (s.c.) value expressed as narcotic-antagonistic activity. It counts as functional. In outline:
as §1

Assay [9] concerns Mus musculus. In words: The ability to reverse an ED50 dose of morphine when tested in mice by the tail-flick procedure at the dose of 10 mg/kg (s.c.) value expressed as narcotic-antagonistic activity. It counts as functional. In outline: as §1

Consider six molecules from ChEMBL document CHEMBL1122016, “Aminotetralins as narcotic antagonists. 2. Synthesis and opiate-related activity of 1-phenyl-3-aminotetralins” (1982).

Calls of active or inactive are those of the source. The calls are words filed in the database; no cut-off is given here.

What is called inhibition in vivo is the percentage by which the read-out fell short of the control. As a reminder, the ED50 is the dose that gives a 50% effect, or the effect in half of the subjects. Take `CN(CC1CC1)[C@@H]1Cc2ccccc2[C@@H](c2ccccc2)C1`: at 1 mg/kg the inhibition in vivo in the assay with Mus musculus [1] was 60%. This molecule also showed an inhibition in vivo at 3 mg/kg with Mus musculus [2] of 100%. The molecule also registered an inhibition in vivo at 30 mg/kg in the assay on Mus musculus [3] of 0%. Besides, the outcome with Monkey was inactive. In the assay on Mus musculus [4], 10 mg/kg produced 54% inhibition in vivo. This molecule came in with an ED50 in the assay listed under Mus musculus [5] of 9.1 mg/kg.
Take `CN(CC1CC1)C1C=C(c2ccccc2)c2ccccc2C1` (stereo unspecified): in the assay listed under Mus musculus [5], the ED50 is above 50 mg/kg.
As to `C=CCN1CC[C@]23c4c5ccc(O)c4O[C@H]2C(=O)CC[C@@]3(O)[C@H]1C5.Cl` [NALOXONE HYDROCHLORIDE], the AD50 with Mus musculus [6], in the assay with Mus musculus [7], in the assay with Mus musculus [8] and in the assay with Mus musculus [9] was 0.031 mg/kg in each case.
Take `CN1CC[C@]23c4c5ccc(O)c4O[C@H]2[C@@H](O)C=C[C@H]3[C@H]1C5.CN1CC[C@]23c4c5ccc(O)c4O[C@H]2[C@@H](O)C=C[C@H]3[C@H]1C5.O=S(=O)(O)O`: in the assay listed under Mus musculus [5], the ED50 was 1.2 mg/kg.
Molecule `CN(CC1CC1)[C@@H]1Cc2ccccc2[C@H](c2ccccc2)C1` showed an inhibition in vivo at 1 mg/kg with Mus musculus [1] of 75%. In the assay with Mus musculus [2], this molecule came in with an inhibition in vivo at 3 mg/kg of 100%. In addition, in the assay listed under Mus musculus [5], the median effective dose (ED50) came to 6.3 mg/kg.
`COc1ccc2c3c1O[C@H]1[C@@H](O)C=C[C@H]4[C@@H](C2)N(C)CC[C@@]341.O=S(=O)(O)O` displayed an ED50 in the assay listed under Mus musculus [5] of 7.5 mg/kg.
